Source: ChEMBL document CHEMBL1139884, “Structure-based design, synthesis, and A-site rRNA cocrystal complexes of functionally novel aminoglycoside antibiotics: C2" ether analogues of paromomycin” (2007)
≈ marks a conversion by molar mass, not a printed value.

Tests used:
[1] = tested on: Escherichia coli; assay: Antimicrobial activity against Escherichia coli ATCC 25922 after 20 to 24 hrs; assay type: functional
Summary of the method: (§1)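 Broth microdilution in duplicate; compound in 2.5% DMSO in water, overnight culture added to a final inoculum of about 10^2-10^3 CFU/well. Growth read as A595 after 20-24 h at 37°C, relative to a no-compound well. MIC reported as a range: complete inhibition at the higher concentration, viable cells at the lower. Ampicillin and tetracycline are the positive controls.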

[2] = tested on: Staphylococcus aureus; assay: Antimicrobial activity against Staphylococcus aureus ATCC 13709 after 20 to 24 hrs; assay type: functional; summary of the method: as §1

| SMILES | MIC [1] | MIC [2] |
| --- | --- | --- |
| NCCO[C@H]1[C@H](O[C@@H]2[C@@H](O)[C@H](N)C[C@H](N)[C@H]2O[C@H]2O[C@H](CO)[C@@H](O)[C@H](O)[C@H]2N)O[C@H](CO)[C@H]1O[C@H]1O[C@@H](CN)[C@@H](O)[C@H](O)[C@H]1N | 12 µg/mL (≈ 18.2 µM) | 2 µg/mL (≈ 3.04 µM) |
| NC[C@@H]1O[C@H](O[C@H]2[C@@H](OCCNCCC3CC4CCC3C4)[C@H](O[C@@H]3[C@@H](O)[C@H](N)C[C@H](N)[C@H]3O[C@H]3O[C@H](CO)[C@@H](O)[C@H](O)[C@H]3N)O[C@@H]2CO)[C@H](N)[C@@H](O)[C@@H]1O (stereo partly drawn) | > 10 µg/mL | 5 µg/mL (≈ 6.4 µM) |
| NC[C@@H]1O[C@H](O[C@H]2[C@@H](O)[C@H](O[C@@H]3[C@@H](O)[C@H](N)C[C@H](N)[C@H]3O[C@H]3O[C@H](CO)[C@@H](O)[C@H](O)[C@H]3N)O[C@@H]2CO)[C@H](N)[C@@H](O)[C@@H]1O [PAROMOMYCIN] | 3 µg/mL (≈ 4.87 µM) | 1 µg/mL (≈ 1.62 µM) |
| NC[C@@H]1O[C@H](O[C@H]2[C@@H](OCCNC3CCNCC3)[C@H](O[C@H]3C(O[C@H]4O[C@H](CO)[C@@H](O)[C@H](O)[C@H]4N)[C@@H](N)C[C@@H](N)[C@@H]3O)O[C@@H]2CO)[C@H](N)[C@@H](O)[C@@H]1O (stereo partly drawn) | 25 µg/mL (≈ 33.7 µM) | 2 µg/mL (≈ 2.7 µM) |
| CC(C)(C)CCNCCO[C@H]1[C@H](O[C@@H]2[C@@H](O)[C@H](N)C[C@H](N)[C@H]2O[C@H]2O[C@H](CO)[C@@H](O)[C@H](O)[C@H]2N)O[C@H](CO)[C@H]1O[C@H]1O[C@@H](CN)[C@@H](O)[C@H](O)[C@H]1N | 10 µg/mL (≈ 13.5 µM) | 0.6 µg/mL (≈ 0.808 µM) |
| CN(C)CCO[C@H]1[C@H](O[C@@H]2[C@@H](O)[C@H](N)C[C@H](N)[C@H]2O[C@H]2O[C@H](CO)[C@@H](O)[C@H](O)[C@H]2N)O[C@H](CO)[C@H]1O[C@H]1O[C@@H](CN)[C@@H](O)[C@H](O)[C@H]1N | 12 µg/mL (≈ 17.5 µM) | 6 µg/mL (≈ 8.74 µM) |
| N[C@H]1[C@@H](O[C@H]2[C@H](O[C@@H]3O[C@H](CO)[C@@H](O)[C@H]3OCCNCCc3ccccc3)[C@@H](O)[C@H](N)C[C@@H]2N)O[C@H](CO)[C@@H](O)[C@@H]1O | > 100 µg/mL | 12 µg/mL (≈ 19.9 µM) |
| NC[C@@H]1O[C@H](O[C@H]2[C@@H](OCCNC3C4CC5CC3CC(C4)C5O)[C@H](O[C@@H]3[C@@H](O)[C@H](N)C[C@H](N)[C@H]3O[C@H]3O[C@H](CO)[C@@H](O)[C@H](O)[C@H]3N)O[C@@H]2CO)[C@H](N)[C@@H](O)[C@@H]1O (stereo partly drawn) | 20 µg/mL (≈ 24.7 µM) | 1 µg/mL (≈ 1.24 µM) |
| NC[C@@H]1O[C@H](O[C@H]2[C@@H](OCCNC3CCCCC3)[C@H](O[C@@H]3[C@@H](O)[C@H](N)C[C@H](N)[C@H]3O[C@H]3O[C@H](CO)[C@@H](O)[C@H](O)[C@H]3N)O[C@@H]2CO)[C@H](N)[C@@H](O)[C@@H]1O | 3 µg/mL (≈ 4.05 µM) | 3 µg/mL (≈ 4.05 µM) |
| COc1ccc(CCNCCO[C@H]2[C@H](O[C@@H]3[C@@H](O)[C@H](N)C[C@H](N)[C@H]3O[C@H]3O[C@H](CO)[C@@H](O)[C@H](O)[C@H]3N)O[C@H](CO)[C@H]2O[C@H]2O[C@@H](CN)[C@@H](O)[C@H](O)[C@H]2N)cc1 | 5 µg/mL (≈ 6.31 µM) | < 0.6 µg/mL |
| NC[C@@H]1O[C@H](O[C@H]2[C@@H](OCCNC3CCCc4ccccc43)[C@H](O[C@@H]3[C@@H](O)[C@H](N)C[C@H](N)[C@H]3O[C@H]3O[C@H](CO)[C@@H](O)[C@H](O)[C@H]3N)O[C@@H]2CO)[C@H](N)[C@@H](O)[C@@H]1O (stereo partly drawn) | > 10 µg/mL | 1.25 µg/mL (≈ 1.58 µM) |
| CC(=O)N(CCO[C@H]1[C@H](O[C@@H]2[C@@H](O)[C@H](N)C[C@H](N)[C@H]2O[C@H]2O[C@H](CO)[C@@H](O)[C@H](O)[C@H]2N)O[C@H](CO)[C@H]1O[C@H]1O[C@@H](CN)[C@@H](O)[C@H](O)[C@H]1N)CCc1ccccc1 | 10 µg/mL (≈ 12.4 µM) | 1 µg/mL (≈ 1.24 µM) |
| NCCNCCO[C@H]1[C@H](O[C@@H]2[C@@H](O)[C@H](N)C[C@H](N)[C@H]2O[C@H]2O[C@H](CO)[C@@H](O)[C@H](O)[C@H]2N)O[C@H](CO)[C@H]1O[C@H]1O[C@@H](CN)[C@@H](O)[C@H](O)[C@H]1N | 6 µg/mL (≈ 8.55 µM) | 2 µg/mL (≈ 2.85 µM) |
| NCCO[C@H]1[C@H](O[C@@H]2[C@@H](O)[C@H](N)C[C@H](N)[C@H]2O[C@H]2O[C@H](CO)[C@@H](O)[C@H](O)[C@H]2N)O[C@H](CO)[C@H]1O | 6 µg/mL (≈ 12 µM) | 12 µg/mL (≈ 24.1 µM) |
| NC[C@@H]1O[C@H](O[C@H]2[C@@H](OCCNCCc3cc(C(F)(F)F)cc(C(F)(F)F)c3)[C@H](O[C@@H]3[C@@H](O)[C@H](N)C[C@H](N)[C@H]3O[C@H]3O[C@H](CO)[C@@H](O)[C@H](O)[C@H]3N)O[C@@H]2CO)[C@H](N)[C@@H](O)[C@@H]1O | > 10 µg/mL | 2.5 µg/mL (≈ 2.78 µM) |

More lines, now with the values ahead:

| MIC [1] | MIC [2] | SMILES |
| --- | --- | --- |
| 12 µg/mL (≈ 16.3 µM) | < 1.5 µg/mL | NC[C@@H]1O[C@H](O[C@H]2[C@@H](OCCNc3cccnc3)[C@H](O[C@@H]3[C@@H](O)[C@H](N)C[C@H](N)[C@H]3O[C@H]3O[C@H](CO)[C@@H](O)[C@H](O)[C@H]3N)O[C@@H]2CO)[C@H](N)[C@@H](O)[C@@H]1O |
| 3 µg/mL (≈ 3.92 µM) | 0.3 µg/mL (≈ 0.392 µM) | NC[C@@H]1O[C@H](O[C@H]2[C@@H](OCCNCc3ccc(N)nc3)[C@H](O[C@@H]3[C@@H](O)[C@H](N)C[C@H](N)[C@H]3O[C@H]3O[C@H](CO)[C@@H](O)[C@H](O)[C@H]3N)O[C@@H]2CO)[C@H](N)[C@@H](O)[C@@H]1O |
| 10 µg/mL (≈ 13.1 µM) | 3 µg/mL (≈ 3.94 µM) | NC[C@@H]1O[C@H](O[C@H]2[C@@H](OCCCCCc3ccccc3)[C@H](O[C@@H]3[C@@H](O)[C@H](N)C[C@H](N)[C@H]3O[C@H]3O[C@H](CO)[C@@H](O)[C@H](O)[C@H]3N)O[C@@H]2CO)[C@H](N)[C@@H](O)[C@@H]1O |
| 10 µg/mL (≈ 12.6 µM) | 3 µg/mL (≈ 3.79 µM) | NC[C@@H]1O[C@H](O[C@H]2[C@@H](OCCNCCCCc3ccccc3)[C@H](O[C@@H]3[C@@H](O)[C@H](N)C[C@H](N)[C@H]3O[C@H]3O[C@H](CO)[C@@H](O)[C@H](O)[C@H]3N)O[C@@H]2CO)[C@H](N)[C@@H](O)[C@@H]1O |
| 12 µg/mL (≈ 16 µM) | 2 µg/mL (≈ 2.66 µM) | NC[C@@H]1O[C@H](O[C@H]2[C@@H](OCCNc3cccc(O)c3)[C@H](O[C@@H]3[C@@H](O)[C@H](N)C[C@H](N)[C@H]3O[C@H]3O[C@H](CO)[C@@H](O)[C@H](O)[C@H]3N)O[C@@H]2CO)[C@H](N)[C@@H](O)[C@@H]1O |
| > 100 µg/mL | > 100 µg/mL | NC[C@@H]1O[C@H](O[C@H]2[C@@H](OCCNCc3nc4ccccc4[nH]3)[C@H](O[C@@H]3[C@@H](O)[C@H](N)C[C@H](N)[C@H]3O[C@H]3O[C@H](CO)[C@@H](O)[C@H](O)[C@H]3N)O[C@@H]2CO)[C@H](N)[C@@H](O)[C@@H]1O |
| 12 µg/mL (≈ 15.7 µM) | < 1.5 µg/mL | NC[C@@H]1O[C@H](O[C@H]2[C@@H](OCCNCCc3cccnc3)[C@H](O[C@@H]3[C@@H](O)[C@H](N)C[C@H](N)[C@H]3O[C@H]3O[C@H](CO)[C@@H](O)[C@H](O)[C@H]3N)O[C@@H]2CO)[C@H](N)[C@@H](O)[C@@H]1O |
| 20 µg/mL (≈ 27.3 µM) | 3 µg/mL (≈ 4.09 µM) | NC[C@@H]1O[C@H](O[C@H]2[C@@H](OCCCc3ccccc3)[C@H](O[C@@H]3[C@@H](O)[C@H](N)C[C@H](N)[C@H]3O[C@H]3O[C@H](CO)[C@@H](O)[C@H](O)[C@H]3N)O[C@@H]2CO)[C@H](N)[C@@H](O)[C@@H]1O |
| 6 µg/mL (≈ 7.84 µM) | 0.6 µg/mL (≈ 0.784 µM) | NC[C@@H]1O[C@H](O[C@H]2[C@@H](OCCNCc3ccnc(N)c3)[C@H](O[C@@H]3[C@@H](O)[C@H](N)C[C@H](N)[C@H]3O[C@H]3O[C@H](CO)[C@@H](O)[C@H](O)[C@H]3N)O[C@@H]2CO)[C@H](N)[C@@H](O)[C@@H]1O |
